≈ marks a conversion by molar mass, not a printed value. Calls of active or inactive are those of the source. The rule behind the calls is not given here.
Tests used:
[1] = tested on: Mycobacterium tuberculosis; test: Antimycobacterial activity against Mycobacterium tuberculosis H37Rv; assay type: functional
Outline: (§1)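 MIC determined by agar dilution, following the NCCLS-recommended approach, in duplicate. Strains were M. tuberculosis H37Rv and a multidrug-resistant M. tuberculosis. Concentrations were tested up to 25 µg/mL.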

[2] = tested on: Vero; test: Cytotoxicity against Vero cell line; assay type: functional, cell-based; settings: Chlorocebus sabaeus
[3] = tested on: Mycobacterium tuberculosis; test: Antimycobacterial activity against Mycobacterium tuberculosis H37Rv at 25 ug/ml; assay type: functional, organism-based; outline: as §1
[4] = tested on: Mycobacterium tuberculosis; test: Activity against Mycobacterium tuberculosis H37Rv infected in CD1 mouse assessed as decrease in bacterial load relative to control in lung at 25 mg/kg, ip; assay type: functional; settings: route intraperitoneal
Outline: (§2)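 Female CD-1 mice, 6 weeks old, infected intravenously via the caudal vein with about 10⁷ viable M. tuberculosis ATCC 35801. Intraperitoneal treatment for 10 days after inoculation.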

[5] = tested on: Mycobacterium tuberculosis; test: Activity against Mycobacterium tuberculosis H37Rv infected in CD1 mouse assessed as decrease in bacterial load relative to control in spleen at 25 mg/kg, ip; assay type: functional; settings: route intraperitoneal; outline: as §2
[6] = tested on: Mycobacterium tuberculosis; test: Activity against Mycobacterium tuberculosis H37Rv infected in CD1 mouse assessed as decrease in bacterial load relative to control in lung at 50 mg/kg, ip; assay type: functional; settings: route intraperitoneal; outline: as §2
[7] = tested on: Mycobacterium tuberculosis; test: Activity against Mycobacterium tuberculosis H37Rv infected in CD1 mouse assessed as decrease in bacterial load relative to control in spleen at 50 mg/kg, ip; assay type: functional; settings: route intraperitoneal; outline: as §2
[8] = tested on: Vero; test: Selectivity index, IC50 for Vero cell line/ MIC for Mycobacterium tuberculosis H37Rv; assay type: functional
Outline: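 Vero cells were exposed to compound at 62.5 µg/mL for 72 h. Viability was read by MTT conversion to formazan. Selectivity index is the Vero IC50 divided by the agar-dilution MIC against the listed strain.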

Oc1[nH]c2ccc(F)cc2c1/N=N/C(S)=N/c1ncc(C2CCC2)o1
MIC [1]: 12.5 µg/mL (≈ 34.8 µM)

S=C(N/N=C/c1ccc(Cl)cc1)Nc1ncc(C2CCC2)o1
MIC [1]: 1.56 µg/mL (≈ 4.66 µM)

O=[N+]([O-])c1ccccc1/C=N/N=C(\S)Nc1ncc(C2CCC2)o1
MIC [1]: 0.78 µg/mL (≈ 2.26 µM)

C/C(=N\N=C(/S)Nc1ncc(C2CCC2)o1)c1ccc(O)cc1
MIC [1]: 3.12 µg/mL (≈ 9.44 µM)

CO[C@H]1/C=C/O[C@@]2(C)Oc3c(C)c(O)c4c(O)c(c(/C=N/N5CCN(C)CC5)c(O)c4c3C2=O)NC(=O)/C(C)=C\C=C\[C@H](C)[C@H](O)[C@@H](C)[C@@H](O)[C@@H](C)[C@H](OC(C)=O)[C@@H]1C [RIFAMPIN]
IC50 [2]: > 62.5 µg/mL
MIC [1]: 0.1 µg/mL (≈ 0.122 µM)

C/C(=N\N=C(/S)Nc1ncc(C2CCC2)o1)c1ccc([N+](=O)[O-])cc1
IC50 [2]: 62.5 µg/mL (≈ 174 µM)
MIC [1]: 0.2 µg/mL (≈ 0.556 µM)

Oc1[nH]c2ccccc2c1/N=N/C(S)=N/c1ncc(C2CCC2)o1
MIC [1]: 25 µg/mL (≈ 73.2 µM)

C/C(=N\N=C(/S)Nc1ncc(C2CCC2)o1)c1ccc(C)cc1
MIC [1]: 0.78 µg/mL (≈ 2.37 µM)

O=[N+]([O-])c1ccc(/C=N/N=C(\S)Nc2ncc(C3CCC3)o2)cc1
IC50 [2]: < 62.5 µg/mL
MIC [1]: 0.39 µg/mL (≈ 1.13 µM)

C/C(=N\N=C(/S)Nc1ncc(C2CCC2)o1)c1ccccc1O
MIC [1]: 3.12 µg/mL (≈ 9.44 µM)

N/N=C(\S)Nc1ncc(C2CCC2)o1
Activity [3]: inactive

CC[C@@H](CO)NCCN[C@@H](CC)CO [ETHAMBUTOL]
IC50 [2]: > 62.5 µg/mL
MIC [1]: 1.56 µg/mL (≈ 7.64 µM)

NNC(=O)c1ccncc1 [ISONIAZID]
IC50 [2]: > 62.5 µg/mL
MIC [1]: 0.05 µg/mL (≈ 0.365 µM)
Log10 cfu [4]: 5.12
Log10 cfu [5]: 4.11

S=C(N/N=C(\c1ccccc1)c1ccc(Br)cc1)Nc1ncc(C2CCC2)o1
IC50 [2]: > 62.5 µg/mL
MIC [1]: 0.05 µg/mL (≈ 0.11 µM)
Log10 cfu [6]: 5.78
Log10 cfu [7]: 5.12

COc1cc(/C=N/N=C(\S)Nc2ncc(C3CCC3)o2)ccc1O
MIC [1]: 12.5 µg/mL (≈ 36.1 µM)

Oc1ccccc1/C=N/N=C(\S)Nc1ncc(C2CCC2)o1
MIC [1]: 6.25 µg/mL (≈ 19.8 µM)

COc1c(N2CCNC(C)C2)c(F)cc2c(=O)c(C(=O)O)cn(C3CC3)c12 (stereo not drawn) [GATIFLOXACIN]
IC50 [2]: > 62.5 µg/mL
MIC [1]: 0.2 µg/mL (≈ 0.533 µM)
Log10 cfu [6]: 6.02
Log10 cfu [7]: 6.24

COc1ccc(/C=N/N=C(\S)Nc2ncc(C3CCC3)o2)cc1
MIC [1]: 6.25 µg/mL (≈ 18.9 µM)

Cc1ccc(/C=N/N=C(\S)Nc2ncc(C3CCC3)o2)cc1
IC50 [2]: < 62.5 µg/mL
MIC [1]: 3.12 µg/mL (≈ 9.92 µM)

S=C(NN=C(c1ccccc1)c1ccccc1)Nc1ncc(C2CCC2)o1
IC50 [2]: > 62.5 µg/mL
MIC [1]: 0.1 µg/mL (≈ 0.266 µM)
Selectivity index [8]: >1250

O=[N+]([O-])c1cccc(/C=N/N=C(\S)Nc2ncc(C3CCC3)o2)c1
IC50 [2]: < 62.5 µg/mL
MIC [1]: 0.78 µg/mL (≈ 2.26 µM)

C/C(=N\N=C(/S)Nc1ncc(C2CCC2)o1)c1ccc(N)cc1
IC50 [2]: 62.5 µg/mL (≈ 190 µM)
MIC [1]: 0.78 µg/mL (≈ 2.37 µM)

S=C(NN=C(Cc1ccccc1)Cc1ccccc1)Nc1ncc(C2CCC2)o1
MIC [1]: 6.25 µg/mL (≈ 15.4 µM)

C/C(=N\N=C(/S)Nc1ncc(C2CCC2)o1)c1ccccc1
MIC [1]: 3.12 µg/mL (≈ 9.92 µM)

CN(C)c1ccc(/C=N/N=C(\S)Nc2ncc(C3CCC3)o2)cc1
MIC [1]: 3.12 µg/mL (≈ 9.08 µM)
